Measurements of several laboratories.
Compare with care: the assays were run in different laboratories.
Target: Receptor-interacting serine/threonine-protein kinase 1 (RIPK1, Homo sapiens, UniProt Q13546)
Sequence (Q13546 1-671, as in one of the studies): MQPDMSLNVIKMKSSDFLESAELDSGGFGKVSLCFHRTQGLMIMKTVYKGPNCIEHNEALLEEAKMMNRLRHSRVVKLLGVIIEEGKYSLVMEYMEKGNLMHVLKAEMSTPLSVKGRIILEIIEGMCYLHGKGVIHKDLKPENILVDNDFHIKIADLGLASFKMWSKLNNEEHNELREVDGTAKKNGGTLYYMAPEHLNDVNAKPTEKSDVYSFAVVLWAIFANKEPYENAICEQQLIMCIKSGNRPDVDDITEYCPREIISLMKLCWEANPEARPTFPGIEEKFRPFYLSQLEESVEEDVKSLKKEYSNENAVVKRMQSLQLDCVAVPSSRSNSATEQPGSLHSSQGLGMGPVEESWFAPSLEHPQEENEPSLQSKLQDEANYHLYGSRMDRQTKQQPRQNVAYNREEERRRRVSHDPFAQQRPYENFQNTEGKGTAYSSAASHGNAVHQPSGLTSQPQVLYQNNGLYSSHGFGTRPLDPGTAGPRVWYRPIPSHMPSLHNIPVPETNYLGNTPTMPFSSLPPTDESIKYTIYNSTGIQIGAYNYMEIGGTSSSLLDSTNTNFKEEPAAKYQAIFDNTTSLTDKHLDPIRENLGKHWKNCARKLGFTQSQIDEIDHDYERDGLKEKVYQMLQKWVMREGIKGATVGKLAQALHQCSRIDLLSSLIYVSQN

| read-out | method | tested at | remaining binding [%] | SMILES |
| --- | --- | --- | --- | --- |
| binding |  | 1 µM | 100 | C[C@@H]1CCN(c2nccc(-c3cnn4ncccc34)n2)C1 |
| binding | competition with immobilised ligand | 1 µM | 2.5 | O=C(c1ccc(Nc2ncc(Cl)c(-c3cc4ccccc4s3)n2)cc1)N1CCC(N2CCCC2)CC1 |
| binding | competition with immobilised ligand | 1 µM | 100 | Nc1ncc2c(n1)-c1c([nH]c3ccc(C#CC4CC4)cc13)CCCC2 |
| binding |  | 1 µM | 98 | CN(C)c1nccc(-c2cnn3ncccc23)n1 |
| cell-free assay | competition with immobilised ligand | 1 µM | 97 | CNCc1ccccc1-c1csc([C@@H](C)Nc2nc(C)nc3cc(OC)c(OC)cc23)c1 |
| binding | competition with immobilised ligand | 1 µM | 100 | COc1cnc(Nc2cccc(S(N)(=O)=O)c2)nc1N1CCN(c2ccccc2)CC1 |
| binding |  | 1 µM | 96 | COc1ccnn2ncc(-c3ccnc(N(C)C)n3)c12 |
| binding | competition with immobilised ligand | 10 µM | 98 | c1cncc(-c2cccc(Nc3nccc(NC4CCCCC4)n3)c2)c1 |
| cell-free assay | competition with immobilised ligand | 1 µM | 100 | O=C1CCc2cc(Nc3cc(OC4CCOCC4)c([N+](=O)[O-])cc3Cl)ccc2N1 |
| binding | competition with immobilised ligand | 1 µM | 100 | CNC(=O)[C@@H]1CC[C@@H](n2c(-c3ccc4cnccc4c3)nc3ccc(C(=O)NCc4cccc(C(N)=O)c4)cc32)C1 |
| binding | competition with immobilised ligand | 1 µM | 1 | Cc1cnc(Nc2ccc(C(=O)N3CCC(N4CCCC4)CC3)cc2)nc1-c1cc2ccccc2s1 |
| binding |  | 1 µM | 100 | N[C@@H]1CCN(c2nccc(-c3cnn4ncccc34)n2)C1 |
| binding | competition with immobilised ligand | 1 µM | 45 | O=C(NCCCN1CCOCC1)c1ccc(Nc2ncc(Cl)c(-c3ccc(Cl)s3)n2)cc1 |
| cell-free assay | competition with immobilised ligand | 1 µM | 100 | CCCCN(CCCC)C(=O)CN1C[C@@H](c2cc(OC)c3c(c2)OCO3)[C@H](C(=O)O)[C@H]1CC(C)(C)CCC |
| binding | competition with immobilised ligand | 1 µM | 94 | O=C(NCC1CCOCC1)c1n[nH]cc1NC(=O)c1c(F)cccc1F |
| binding | competition with immobilised ligand | 1 µM | 100 | Cc1c(C(=O)O)cc(-c2ccc(C3CCNCC3)cc2)c2ccc(-c3ccc(C(F)(F)F)cc3)cc12 |
| binding |  | 1 µM | 97 | CN(CCCC(F)(F)F)c1nccc(-c2cnn3ncccc23)n1 |
| binding | competition with immobilised ligand | 5 µM | 81 | FC(F)(F)Oc1cccc(-c2cnc3ccc(-c4ccncc4)nn23)c1 |
| cell-free assay | competition with immobilised ligand | 1 µM | 100 | CCC(=O)N[C@H]1CC[C@@H](C(=O)N(C)c2ccc(-c3nc4ccccc4o3)cc2)C1 |
